FN deposition inh = fibronectin deposition inhibition | hit rate 0.086% among 350,000 | AH1F fibroblasts, Alexa488-fibronectin deposition fluorescence, overnight | inhibition, % at 12.6 µM;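 active means mean inhibition across replicates of 30% or more, regardless of how many single replicates reach that level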;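 further: positive control wells lacked labelled fibronectin entirely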
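material = AH1F fibroblast monolayer depositing Alexa488-labelled fibronectin into matrix | amount = 10000 AH1F cells/well | buffer or medium = DMEM plus 2% serum, read in PBS | incubation = 1 h cell adhesion before compound, then overnight fibronectin incubation | detection = fluorescence at 485 nm excitation, 525 nm emission | evaluation = percent inhibition as loss of matrix-bound fibronectin fluorescence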
HIV Env fusion = inhibitors of HIV Env-mediated cell fusion | HeLa-JRFL Env/CEM21 cell fusion, luciferase | inhibition, % at 12.3 µM | hit rate 1.1% among 360,000 | AID 651610;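 active means mean replicate inhibition score of at least 50 and every replicate individually at or above 50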;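 further: 0% = plate neutral controls and 100% = maraviroc near 300 nM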
PglD DTNB = inhibitors of Campylobacter jejuni PglD acetyltransferase. purified PglD enzyme, DTNB colorimetric CoA detection. inhibition, % at 12.5 µM. hit rate 0.098% among 360,000; in the data active means inhibition above about 16%, passing the limit was not always enough
rRNA inh HTS = selective bacterial rRNA inhibition in E. coli; E. coli WT GFP vs humanized-ribosome RFP mutants, fluorescence, 24 h; stronger effect = lower value; DMSO median 0, no signal -100; hit rate 1.6% among 350,000; AID 720706; GFP signal change (wild-type ribosome), % (no concentration beside the values);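 active means significant combined selectivity score with lowered wild-type GFP, culture density cut under 30%, mutant RFP and density less affected; inactive means any of these conditions unmet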
PGC1a acetyl inh = lowers PGC1a acetylation signal in U2OS cells | hit rate 0.17% among 350,000 | inhibition, % at 15.6 µM | AlphaScreen anti-acetyl-lysine; with virally co-expressed GCN5 acetyltransferase;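 active means every replicate shows inhibition of at least 40%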;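 further: 0% = neutral control wells and 100% = positive control wells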
DENV2 CPE rescue = protects cells from dengue virus 2 cytopathic effect. CPE inhibition, % at 9.99 µM. hit rate 1.7% among 350,000. DENV2-infected cells, cytopathic effect rescue, plate reader; in the data active means CPE inhibition above about 20%, passing the limit was not always enough; tested in BHK-21 cells;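 further: 0% = median of neutral control wells and 100% = median of positive control wells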
* = called active by the depositor; ? = inconclusive; nt = no result given; [ ] = dose if it differs, or a comment. Sampled rows, rich in hits. Any-hit rate of the full collection: about 3.5%.

SMILES	FN deposition inh	HIV Env fusion	PglD DTNB	rRNA inh HTS	PGC1a acetyl inh	DENV2 CPE rescue
CN(CCc1ccccn1)C(=O)CCC1CCCN(C(=O)c2cccc(N(C)C)c2)C1 (stereo not given)	-0.4	nt	-2.6	3.7	0.2	34.6*
COc1ccc(NC(=O)N[C@H]2CC[C@H](CCNS(=O)(=O)c3cccc(Cl)c3)O[C@H]2CO)cc1	-6.8	-10.4[16.7 µM]	2.5	-6.5	-1.4	?
C/C(=N\Nc1ccc(C(=O)O)cc1)c1ccc2c(c1)Nc1ccccc1S2	0.6	-313.1	-2.3	-45.3*	-10.2	-3.1
O=C(NC1(Cc2ccccc2)CCN(CCc2cccs2)C1=O)c1ccccc1 (stereo not given)	-1.7	14.2	-1.5	-0.9	-0.1	72.0*
COc1ccccc1CCNC(=O)Nc1cccc([N+](=O)[O-])c1	-8.1	0.8	nt	-20.4*	5.9	nt
O=C(C[C@@H]1CC[C@H]2[C@@H](COC[C@H](O)CN2Cc2cc(F)cc(F)c2)O1)NC1CCCC1	-22.0	13.3[16.7 µM]	-1.7	7.4	-9.5	-4.5
C[C@@H]1CN([C@H](C)CO)C(=O)Cc2cc(NC(=O)Cn3cnnn3)ccc2O[C@@H]1CN(C)CC1CCCCC1	-9.6	-29.9[16.7 µM]	5.5	2.0	-0.7	21.5*
Cn1c(N)c(C(=O)COC(=O)CCc2nc3ccccc3s2)c(=O)n(C)c1=O	-3.5	1.2	-3.1	-10.0	6.1	0.4
O=[N+]([O-])c1ccc(-c2csc(NN=C3CCCC3)n2)cc1	-1.4	-5.4	0.1	-21.9*	3.3	0.9
COc1ccc(S(=O)(=O)N2CCCCC2c2cc(C(=O)Nc3ccccc3)no2)cc1 (stereo not given)	5.9	1.8	-1.1	0.2	-23.1	32.9*
Cc1ccc(OCC(=O)NCCCNC(=O)c2cnccn2)cc1C	-5.9	7.4	-3.3	2.6	nt	?
CN(C)c1ccc2c(c1)[C@H]1C[C@H](CC(=O)NCCN3CCCCC3)O[C@H](CO)[C@H]1O2	-4.3	1.8[16.7 µM]	-1.0	9.8	11.5	19.2
C[C@@H]1CN([C@H](C)CO)S(=O)(=O)c2ccc(C3=CCCC3)cc2O[C@H]1CN(C)CC1CCOCC1	nt	24.6[16.7 µM]	3.4	-3.9	-25.8	-2.3
O=C(Nc1ccccc1Cl)N1C[C@@H]2[C@H](c3ccccc31)[C@@H](CO)N2Cc1ccccc1	nt	nt	1.1	-19.6	-2.6	-2.9
Cc1noc(C)c1S(=O)(=O)N(C)C[C@@H]1Oc2ccc(NC(=O)Nc3ccc(F)cc3)cc2CC(=O)N([C@@H](C)CO)C[C@@H]1C	nt	55.3*[16.7 µM]	1.0	-2.2	-13.7	-8.2
C[C@H]1CN([C@@H](C)CO)C(=O)Cc2cc(NC(=O)Cc3ccccc3)ccc2O[C@@H]1CN(C)S(=O)(=O)c1ccccc1	nt	9.3[16.7 µM]	2.2	1.4	-13.2	-4.9
O=C(c1ccccc1)N1CC(=O)N2[C@H](CO)[C@H](c3ccc(C#CCC4CCCC4)cc3)[C@@H]2C1	nt	nt	nt	-4.3	-2.3	20.9*
Cc1ccc2c(c1)N(CCCC(=O)NCc1ccc3c(c1)OCO3)C(=O)CO2	6.0	-16.4	0.4	3.9	-36.9	91.7*
Cc1ccc(NC(=O)c2cc(C)nc3ccccc23)cc1	-5.6	-2.3	-2.8	15.6	-6.3	6.1
CCOc1ccc(N(CC(=O)Nc2ccccc2OC)S(=O)(=O)c2ccccc2)cc1	-15.5	-179.9	-0.7	-9.6	87.5*	-3.8
C[C@H]1CN([C@@H](C)CO)C(=O)c2cc(NC(=O)Nc3ccc(F)cc3)ccc2O[C@@H]1CN(C)C	nt	nt	-1.4	1.5	1.7	26.2*
O=c1c2ccccc2nnn1CSc1nnc(COc2ccc(Cl)cc2)n1Cc1ccco1	0.2	70.4*	8.2	nt	2.5	nt
CC(=O)N1CCN(c2ccc(NC(=O)COc3ccc(Cl)cc3Cl)cc2)CC1	0.7	52.8*	-1.8	nt	3.4	nt
COc1cc(C=NNC(=O)c2ccc(NS(=O)(=O)c3cccs3)cc2)cc(Br)c1O	8.7	0.0	0.1	-31.4*	8.0	-1.2
CC/C(=C\C1CCCCC1)C(NP(=O)(c1ccccc1)c1ccccc1)c1ccccc1 (stereo not given)	-19.1	107.3*	-2.6	-2.8	-4.5	-1.1
SMILES	FN deposition inh	HIV Env fusion	PglD DTNB	rRNA inh HTS	PGC1a acetyl inh	DENV2 CPE rescue
C/C=C(\C)C(=O)Nc1cccc(C2=NOC3(C2)C[C@@H](C(N)=O)N(C(=O)/C(C)=C/C)C3)c1 (stereo not given in full)	12.5	15.9	-1.6	-2.6	-9.8	30.2*
COCCCn1c(C(=O)Nc2ccc3c(c2)OCO3)cc2c(=O)n3cccc(C)c3nc21	-3.8	63.5*	-2.3	4.7	-4.5	0.1
O=C(COC(=O)c1ccc(O)cc1O)N=c1sccn1Cc1ccccc1Cl	nt	23.1	-0.2	-50.8	19.0	6.4
COc1ccc(CNc2ncnc3c2[nH]c2ccccc23)cc1	-3.0	22.2	-6.0	-55.4*	-20.0	-12.1
CCCCn1c(SCC(=O)Nc2nnc(C(C)C)s2)nc2c1c(=O)n(C)c(=O)n2C	-6.0	55.0*	-2.0	nt	-1.7	nt
O=C(c1ccc(Cl)cc1)N1CCCCC(Sc2nnc(-c3ccc4c(c3)OCO4)o2)C1=O (stereo not given)	5.4	59.9*	-0.9	nt	-8.0	nt
C[C@H](CO)N1C[C@H](C)[C@@H](CN(C)C)Oc2ccc(NC(=O)Nc3ccc(F)cc3)cc2C1=O	nt	nt	3.2	-0.3	-5.4	75.3*
C[C@H](CO)N1C[C@H](C)[C@@H](CN(C)C(=O)Nc2ccc(C(F)(F)F)cc2)Oc2ccc(NC(=O)Cn3cnnn3)cc2CC1=O	10.5	6.3[16.7 µM]	17.6*	1.2	18.0	-3.9
COc1ccc(/C=C2\SC(=S)N(C(C(=O)O)c3ccccc3)C2=O)c(OC)c1 (stereo not given)	-5.0	-8.8	-3.1	-47.4	0.0	10.8
O=C(C[C@H]1C[C@H]2c3cc(NC(=O)NC4CCCC4)ccc3O[C@H]2[C@@H](CO)O1)NCCc1ccccc1	-5.3	22.5[16.7 µM]	-5.6	2.3	-6.8	-4.2
Cc1nc2ccccc2c2oc(C(=O)NCc3ccc4c(c3)OCO4)cc12	0.7	88.3*	-8.3	-7.3	-0.5	6.5
O=C(C[C@@H]1C[C@@H]2c3cc(NC(=O)C4CCOCC4)ccc3O[C@@H]2[C@H](CO)O1)NCc1ccccc1	-7.3	21.6[16.7 µM]	0.2	4.6	-3.7	0.7
CC(C)C1C(=O)N(Cc2cn(Cc3ccco3)nn2)CCS(=O)(=O)N1Cc1ccc(-c2cccc(N(C)C)c2)cc1 (stereo not given)	7.3	16.5	nt	3.7	10.4	-2.5
Cc1ccc(C)c(C(=O)OCC(=O)Nc2cccc(S(=O)(=O)NC3=NCCCCC3)c2)c1	2.5	-12.4	6.2	-10.0	-29.1	-4.8
CN(C)C(=O)c1cccc(-c2ccccc2[C@@H]2[C@@H](C#N)N(C(=O)C3CCCC3)[C@H]2CO)c1	-7.1	nt	nt	6.8	nt	14.5
CO[C@@H](CN(C)S(=O)(=O)c1ccc(Cl)cc1)[C@@H](C)CN([C@H](C)CO)S(=O)(=O)c1cccc(Cl)c1	7.9	63.6*[16.7 µM]	-0.5	0.4	-28.5	-5.0
C[C@@H]1CN([C@@H](C)CO)C(=O)c2cc(NC(=O)CCC(F)(F)F)ccc2O[C@H]1CN(C)C(=O)Nc1ccc2c(c1)OCO2	nt	-9.6[16.7 µM]	3.3	-1.4	-2.5	-4.8
COc1ccc(/C=C2\SC(=O)N(CC(=O)Nc3cccnc3)C2=O)cc1OC	nt	-2.9	1.4	-4.9	-6.5	22.7*
O=C(CCc1nc2ccccc2s1)OCC(=O)c1ccccc1	0.4	-5.9	nt	-19.9*	nt	nt

From PubChem BioAssay
